ChEMBL document CHEMBL1157963, “Characterization of pentasaccharide glycosides from the roots of Ipomoea arborescens” (2006)
≈ marks a conversion by molar mass, not a printed value.

What was measured:
Type in all cases: functional
Conditions in all cases: read-out: ED50 (the source's name)
HCT-15 = experiment: Cytotoxicity against human HCT15 cells
How it was run: (§1)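 Cultured human carcinoma lines were used: colon HCT-15, cervical UISO-SQC-1 and ovarian OVCAR-5. Cells were exposed to a series of concentrations of the purified glycosides, and the cell inhibitory concentration was determined. Maintenance and assay details follow an earlier procedure that is not given here.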

[1] = Cytotoxicity against human UISO-SQC1 cells; how it was run: as §1
OVCAR-5 = experiment: Cytotoxicity against human OVCAR5 cells; how it was run: as §1

Question: For `CCCCCCCCCCCC(=O)O[C@H]1[C@H](O[C@@H]2[C@@H](O)[C@H]3OC(=O)CCCCCCCCCC(CCCCC)O[C@@H]4O[C@H](C)[C@@H](O)[C@H](O)[C@H]4O[C@H]3O[C@H]2C)O[C@@H](C)[C@H](O[C@@H]2O[C@@H](C)[C@H](O)[C@@H](O)[C@H]2O[C@H]2O[C@H](CO)[C@@H](O)[C@H](O)[C@H]2O)[C@H]1O` (some centres undefined) [MURUCIN 9], which EC50 (HCT-15) is on record?
Answer: > 5 µg/mL

Question: What about the EC50 [1] of the same compound?
Answer: > 5 µg/mL

Question: And the EC50 (OVCAR-5)?
Answer: 4 µg/mL (≈ 3.38 µM)

Question: What does the source list for `C/C=C(\C)C(=O)O[C@@H]1[C@@H](OC(=O)C(C)C(C)O)[C@@H](O[C@H]2O[C@H](CO)[C@@H](O)[C@H](O)[C@H]2O)[C@H](O[C@@H]2[C@@H](O)[C@@H](OC(=O)CCCCCCCCCCC)[C@H](O[C@@H]3[C@@H](O)[C@H]4OC(=O)CCCCCCCCCC(CCCCC)O[C@@H]5O[C@H](C)[C@@H](O)[C@H](O)[C@H]5O[C@H]4O[C@H]3C)O[C@H]2C)O[C@H]1C` (some centres undefined) [MURUCIN 8]?
Answer: EC50 (HCT-15): > 5 µg/mL; EC50 [1]: > 5 µg/mL; EC50 (OVCAR-5): > 5 µg/mL

Question: With `CCCCCCCCCCCC(=O)O[C@H]1[C@H](O[C@@H]2[C@@H](O)[C@H]3OC(=O)CCCCCCCCCC(CCCCC)O[C@@H]4O[C@H](CO)[C@@H](O)[C@H](O)[C@H]4O[C@H]3O[C@H]2C)O[C@@H](C)[C@H](O[C@@H]2O[C@@H](C)[C@H](OC(=O)CCC)[C@@H](OC(=O)C(C)C(C)O)[C@H]2O[C@H]2O[C@H](CO)[C@@H](O)[C@H](O)[C@H]2O)[C@H]1O` (some centres undefined) [ARBORESIN 4] as the compound, how does the EC50 (HCT-15) read?
Answer: > 5 µg/mL

Question: And the EC50 [1]?
Answer: > 5 µg/mL

Question: What about the EC50 (OVCAR-5) of the same compound?
Answer: > 5 µg/mL

Question: Which EC50 (HCT-15) does the source give for `CCCCCCCCCCCC(=O)O[C@H]1[C@H](O[C@@H]2[C@@H](O)[C@H]3OC(=O)CCCCCCCCCC(CCCCC)O[C@@H]4O[C@H](CO)[C@@H](O)[C@H](O)[C@H]4O[C@H]3O[C@H]2C)O[C@@H](C)[C@H](O[C@@H]2O[C@@H](C)[C@H](OC(=O)C(C)CC)[C@@H](OC(=O)C(C)C(C)O)[C@H]2O[C@H]2O[C@H](CO)[C@@H](O)[C@H](O)[C@H]2O)[C@H]1O` (some centres undefined) [ARBORESIN 5] here?
Answer: > 5 µg/mL

Question: And the EC50 [1]?
Answer: > 5 µg/mL

Question: And the EC50 (OVCAR-5)?
Answer: > 5 µg/mL

Question: With `CCCCCCCCCCCC(=O)O[C@H]1[C@H](O[C@@H]2[C@@H](O)[C@H]3OC(=O)CCCCCCCCCC(CCCCC)O[C@@H]4O[C@H](CO)[C@@H](O)[C@H](O)[C@H]4O[C@H]3O[C@H]2C)O[C@@H](C)[C@H](O[C@@H]2O[C@@H](C)[C@H](O)[C@@H](OC(=O)C(C)C(C)O)[C@H]2O[C@H]2O[C@H](CO)[C@@H](O)[C@H](O)[C@H]2O)[C@H]1O` (some centres undefined) [ARBORESIN 1] as the compound, how does the EC50 (HCT-15) read?
Answer: > 5 µg/mL

Question: What about the EC50 [1] of the same compound?
Answer: > 5 µg/mL

Question: What about the EC50 (OVCAR-5) of the same compound?
Answer: 5 µg/mL (≈ 3.85 µM)

Question: For `CCCCCCCCCCCC(=O)O[C@H]1[C@H](O[C@@H]2[C@@H](O)[C@H]3OC(=O)CCCCCCCCCC(CCCCC)O[C@@H]4O[C@H](CO)[C@@H](O)[C@H](O)[C@H]4O[C@H]3O[C@H]2C)O[C@@H](C)[C@H](O[C@@H]2O[C@@H](C)[C@H](OC(C)=O)[C@@H](OC(=O)C(C)C(C)O)[C@H]2O[C@H]2O[C@H](CO)[C@@H](O)[C@H](O)[C@H]2O)[C@H]1O` (some centres undefined) [ARBORESIN 2], which EC50 (HCT-15) is on record?
Answer: > 5 µg/mL

Question: And the EC50 [1]?
Answer: > 5 µg/mL

Question: What about the EC50 (OVCAR-5) of the same compound?
Answer: 4.2 µg/mL (≈ 3.13 µM)

Question: Which EC50 (HCT-15) does the source give for `CCCCCCCCCCCC(=O)O[C@H]1[C@H](O[C@@H]2[C@@H](O)[C@H]3OC(=O)CCCCCCCCCC(CCCCC)O[C@@H]4O[C@H](CO)[C@@H](O)[C@H](O)[C@H]4O[C@H]3O[C@H]2C)O[C@@H](C)[C@H](O[C@@H]2O[C@@H](C)[C@H](OC(=O)CC)[C@@H](OC(=O)C(C)C(C)O)[C@H]2O[C@H]2O[C@H](CO)[C@@H](O)[C@H](O)[C@H]2O)[C@H]1O` (some centres undefined) [ARBORESIN 3] here?
Answer: > 5 µg/mL

Question: And the EC50 [1]?
Answer: > 5 µg/mL

Question: And the EC50 (OVCAR-5)?
Answer: > 5 µg/mL

Question: Which EC50 (HCT-15) does the source give for `C/C=C/C(=O)O[C@@H]1[C@@H](OC(=O)C(C)C(C)O)[C@@H](O[C@H]2O[C@H](CO)[C@@H](O)[C@H](O)[C@H]2O)[C@H](O[C@@H]2[C@@H](O)[C@@H](OC(=O)CCCCCCCCCCC)[C@H](O[C@@H]3[C@@H](O)[C@H]4OC(=O)CCCCCCCCCC(CCCCC)O[C@@H]5O[C@H](C)[C@@H](O)[C@H](O)[C@H]5O[C@H]4O[C@H]3C)O[C@H]2C)O[C@H]1C` (some centres undefined) [MURUCIN 7] here?
Answer: > 5 µg/mL

Question: What about the EC50 [1] of the same compound?
Answer: > 5 µg/mL

Question: What about the EC50 (OVCAR-5) of the same compound?
Answer: 4.5 µg/mL (≈ 3.33 µM)
